Source: article PMC6426446 (Bioorganic & medicinal chemistry, 2010)
Entries after “also recorded” stand apart in the source; their conditions may differ.

Tests used:
[1] = tested on: CRL-2366 (DNA repair deficient brain glioblastoma); test: MTT assay CRL-2366; assay type: cell-based; conditions: Homo sapiens, read-out: IC50 MTT assay CRL-2366
Outline: (§1)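 Standard MTT growth-inhibition assay with DMSO as vehicle. CRL-2365 and CRL-2366 were kept in DMEM; MCF-7, A549 and mouse 3LL in RPMI-1640. Both media carried 10% fetal bovine serum, penicillin G (100 U/mL) and streptomycin (100 μg/mL). MCF-10A breast cells were grown in Mammary Epithelial Growth Medium.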

[2] = tested on: CRL-2365 (brain glioblastoma); test: MTT assay CRL-2365; assay type: cell-based; conditions: Homo sapiens, read-out: IC50 MTT assay CRL-2365
Outline: as §1

[3] = tested on: cultured human and mouse cell lines; test: MTT assay, all tested cell lines; assay type: cell-based
Outline: as §1

[4] = biological target: NADH-ubiquinone oxidoreductase (mitochondrial complex I) (Bos taurus, UniProt P03887+P17694+P42026); test: NADH-ubiquinone; assay type: biochemical, bovine; conditions: compared with 12
[5] = Stability of purified compound; assay type: physicochemical
NADH fumarate reductase = conditions: cited from earlier work
[6] = tested on: MCF-7 human breast carcinoma cells; test: Lactate assay; assay type: cell-based; conditions: MCF-7 cells, 3 h, varying concentrations
Outline: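 MCF-7 cells seeded at 2 × 10^5 per well and grown 24 h (about 50% confluence). Wells rinsed with pre-warmed Krebs-Ringer buffer, then exposed for 3 h to test compound in buffer against buffer-only controls. Supernatant lactate measured as absorbance change at 363 nm and converted using extinction coefficient 9.1 mM−1 cm−1. Three determinations per point; experiments repeated at least three times.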

[7] = biological target: NADH oxidase (complexes I, III and IV) (Bos taurus, UniProt P03887+P17694+P42026); test: NADH oxidase activity in bovine heart submitochondrial particles; assay type: biochemical; conditions: bovine heart SMP
NADH oxidase (complexes I, III and IV), sequence (P03887 whole entry): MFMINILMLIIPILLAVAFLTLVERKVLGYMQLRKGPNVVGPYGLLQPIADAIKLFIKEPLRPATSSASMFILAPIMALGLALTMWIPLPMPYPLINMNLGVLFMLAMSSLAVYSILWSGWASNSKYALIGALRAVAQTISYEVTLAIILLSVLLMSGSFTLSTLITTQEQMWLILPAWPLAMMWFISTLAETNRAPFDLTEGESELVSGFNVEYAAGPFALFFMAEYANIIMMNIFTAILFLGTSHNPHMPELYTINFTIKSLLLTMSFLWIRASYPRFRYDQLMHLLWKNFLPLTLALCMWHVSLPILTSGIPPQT
NADH oxidase (complexes I, III and IV), sequence (P42026 38-216): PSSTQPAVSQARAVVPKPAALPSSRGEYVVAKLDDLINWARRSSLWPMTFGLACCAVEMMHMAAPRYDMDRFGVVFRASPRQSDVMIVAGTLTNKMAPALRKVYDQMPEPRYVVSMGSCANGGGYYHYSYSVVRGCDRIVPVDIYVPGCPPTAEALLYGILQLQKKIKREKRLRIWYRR
NADH oxidase (complexes I, III and IV), sequence (P17694 34-463): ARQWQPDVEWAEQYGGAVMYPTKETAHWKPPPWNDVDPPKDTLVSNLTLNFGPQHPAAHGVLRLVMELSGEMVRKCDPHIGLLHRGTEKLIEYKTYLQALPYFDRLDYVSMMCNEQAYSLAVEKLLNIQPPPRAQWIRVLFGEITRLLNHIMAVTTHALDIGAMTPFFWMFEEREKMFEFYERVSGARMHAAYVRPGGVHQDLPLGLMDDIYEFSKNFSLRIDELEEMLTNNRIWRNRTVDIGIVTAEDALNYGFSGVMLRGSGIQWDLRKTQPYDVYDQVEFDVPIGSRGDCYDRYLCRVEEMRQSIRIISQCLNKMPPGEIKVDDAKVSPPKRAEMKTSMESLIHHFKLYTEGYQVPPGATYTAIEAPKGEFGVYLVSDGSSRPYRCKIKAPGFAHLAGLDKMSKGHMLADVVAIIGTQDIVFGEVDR

NADH-ubiquinone oxidoreductase (mitochondrial complex I), sequence (P03887 whole entry): as the sequence (P03887 whole entry) above
NADH-ubiquinone oxidoreductase (mitochondrial complex I), sequence (P42026 38-216): as the sequence (P42026 38-216) above
NADH-ubiquinone oxidoreductase (mitochondrial complex I), sequence (P17694 34-463): as the sequence (P17694 34-463) above

Row | IC50 [1] [µM] | IC50 [2] [µM] | SMILES | Stimulation of lactate production (in words) [6] | other results
1 | > 31 | > 31 | CCCCCCCCC(C)(O)CCc1oc(=O)c(C)c(O)c1C (racemic) [Compound 12, (rac)-6-[3-Hydroxy-3-methylundecyl]-3,5-dimethyl-4-hydroxypyran-2-one] |  | 
2 |  |  | CCCCCCCCC(C)(O)CCc1oc(C)c(C)c(=O)c1C (racemic) [Compound 18, (rac)-2-[3-Hydroxy-3-methylundecyl]-3,5,6-trimethyl-4H-pyran-4-one] |  | Cytotoxicity (in words) [3]: no cytotoxicity
3 |  |  | CCCCCCCCC(C)(O)CCc1[nH]c(=O)c(C)c(O)c1C (racemic) [Compound 21, (rac)-6-[3-Hydroxy-3-methylundecyl]-3,5-dimethyl-4-hydroxypyridin-2-one] |  | Potency relative to 12 as inhibitor of NADH-ubiquinone oxidoreductase [4]: more than 10 fold; Stability after purification by preparative thin layer chromatography [5]: rather unstable
4 |  |  | CCCCCCCCCC(O)Cc1oc(OC)c(C)c(=O)c1C (stereo not shown) [Compound 1, 2-(2-Hydroxyundecyl)-6-methoxy-3,5-dimethyl-4H-pyran-4-one] | strongly stimulated | Inhibitory activity toward NADH fumarate reductase (in words) (NADH fumarate reductase): strong inhibitory activity
5 | > 31 | > 31 | CCCCCCCC[C@@](C)(O)CCc1oc(=O)c(C)c(O)c1C [Compound 13, (R)-6-[3-Hydroxy-3-methylundecyl]-3,5-dimethyl-4-hydroxypyran-2-one] |  | 
6 | > 31 | > 31 | CCCCCCCC[C@](C)(O)CCc1oc(=O)c(C)c(O)c1C [Compound 14, (S)-6-[3-Hydroxy-3-methylundecyl]-3,5-dimethyl-4-hydroxypyran-2-one] | weakly stimulated | 
7 |  |  | CCCCCCCC[C@](C)(O)CCc1oc(OC)c(C)c(=O)c1C [Compound 17, (S)-2-[3-Hydroxy-3-methylundecyl]-6-methoxy-3,5-dimethyl-4H-pyran-4-one] | strongly stimulated | 
8 |  |  | CCCCC(O)Cc1oc(OC)c(C)c(=O)c1C (stereo not shown) [Compound 22, 2-(2-Hydroxyhexyl)-6-methoxy-3,5-dimethyl-4H-pyran-4-one] | weakly stimulated | Inhibition of mitochondrial respiratory chain function (in words) [7]: did not inhibit; also recorded: no inhibitory activity
9 |  |  | COc1oc(CC(O)CCCCCOc2ccc(-c3ccccc3)cc2)c(C)c(=O)c1C (stereo not shown) [Compound 30, 2-[2-Hydroxy-7-(4-phenyl)phenoxyheptyl]-6-methoxy-3,5-dimethyl-4H-pyran-4-one] | strongly stimulated | 
